Screening results (PubChem BioAssay)
KDM4C inh – KDM4C (human) demethylase inhibition | GST-KDM4C 2-372, H3K9me3 peptide, LANCE TR-FRET | inhibition, % at 12.5 µM | hit rate 0.15% among 96,000 | Q9H3R0 | AID 720574;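 active = mean replicate inhibition above about 25%, with at least 55% of replicates also reaching it, limit read from the data, passing the limit was not always enough; inconclusive = only one of those two conditions met; inactive = neither condition met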
Target sequence (Q9H3R0 2-372 limits assumed): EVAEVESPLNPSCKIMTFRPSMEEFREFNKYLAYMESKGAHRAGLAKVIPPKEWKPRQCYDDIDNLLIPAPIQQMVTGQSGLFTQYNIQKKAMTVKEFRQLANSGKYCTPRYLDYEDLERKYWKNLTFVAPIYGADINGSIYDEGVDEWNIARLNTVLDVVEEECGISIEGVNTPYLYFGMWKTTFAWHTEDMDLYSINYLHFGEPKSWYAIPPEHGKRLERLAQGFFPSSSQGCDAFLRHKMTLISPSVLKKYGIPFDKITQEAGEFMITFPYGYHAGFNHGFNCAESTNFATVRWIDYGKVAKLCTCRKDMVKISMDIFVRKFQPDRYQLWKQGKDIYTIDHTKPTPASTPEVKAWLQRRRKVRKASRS
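Compound: one test concentration per compound; Material: GST-GASC-1 enzyme fragment 2-372; Amount: GASC-1 enzyme at 10 nM final in reaction; Also added: H3K9me3 peptide substrate, Fe(II), 2-oxoglutarate; Technique: LANCE TR-FRET; Times: 30 min demethylation and 1 h detection at room temperature.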
T cruzi growth-1 – T. cruzi proliferation inhibition; T. cruzi beta-gal in NIH3T3, GalScreen luminescence, 90 h; inhibition, % at 8.34 µM; hit rate 5.9% among 77,000;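 active = mean inhibition above about 93%, with at least 55% of replicates each passing it, limit read from the data, passing the limit was not always enough; inconclusive = only one of those two conditions holds; inactive = neither condition holds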
IDH1 R132H inh – IDH1 R132H (human) inhibition | O75874 | IDH1 R132H reductase, diaphorase/resazurin fluorescence, 60 min | inhibition, % at 10 µM | hit rate 0.18% among 70,000; in the data active = inhibition above about 34%; inconclusive = no clear call, values can overlap the other calls; inactive = below about 11%;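 also: 0% = DMSO and 100% = no enzyme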
T cruzi growth-2 – inhibitors of T. cruzi proliferation. T. cruzi beta-gal in NIH3T3, GalScreen luminescence, 90 h. shares compounds with T cruzi growth-1. inhibition, % at 8.35 µM. hit rate 72% among 5,600;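 active = mean replicate inhibition above about 95% and at least 55% of replicates individually reaching it, limit read from the data; inconclusive = only one of the two criteria is met; inactive = neither criterion is met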
T cruzi growth-3 – inhibitors of T. cruzi proliferation; inhibition, % at 2.09 µM; T. cruzi beta-gal in NIH3T3, GalScreen luminescence, 90 h; shares compounds with T cruzi growth-1; hit rate 21% among 5,600;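 active = mean inhibition above about 95%, with at least 55% of replicates also reaching it, limit read from the data; inconclusive = meets just one of the two conditions; inactive = meets neither condition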;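 also: plate controls were neutral control median for no effect and positive control median for full effect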
3T3 cytotox – kills mouse NIH/3T3 fibroblasts; shares compounds with T cruzi growth-1; NIH/3T3 viability, CellTiter-Glo ATP luminescence, 90 h; cytotoxicity (signal decrease), % at 8.35 µM; hit rate 14% among 5,600; AID 651742;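 active = mean signal decrease across replicates above about 35% based on untreated-well scatter, with enough replicates individually passing, limit read from the data; inconclusive = no rule stated though some were filed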;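 also: 0% = median of neutral control wells and 100% = median of positive control wells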
3T3 cytotox 2 – kills mouse NIH/3T3 fibroblasts | shares compounds with T cruzi growth-1 | NIH/3T3 viability, CellTiter-Glo ATP luminescence, 90 h | inhibition, % at 24.9 µM | hit rate 56% among 5,600;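 active = mean loss of cell viability signal at or above a set limit, and enough replicates individually reaching it; inconclusive = meets only the mean limit or only the replicate share; inactive = meets neither condition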;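 also: 0% = median of neutral control wells and 100% = median of positive control wells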
Starred values were filed as active, the others as inactive; ? = inconclusive; . = not tested or not shown. The entries come from a sample that favours hits as a whole.

SMILES | KDM4C inh | T cruzi growth-1 | IDH1 R132H inh | T cruzi growth-2 | T cruzi growth-3 | 3T3 cytotox | 3T3 cytotox 2
COc1ccc(S(=O)(=O)N(C)C[C@H]2Oc3cc(C#CC4CCCCC4)ccc3S(=O)(=O)N([C@@H](C)CO)C[C@@H]2C)cc1 | 0 | 57 | . | . | . | . | .
O=C(Cc1ccccc1)N1CC[C@@H]2[C@H](CO)Nc3ccc(C#Cc4ccccc4)cc3[C@@H]21 | -3 | 81 | . | . | . | . | .
COc1ccc(C#Cc2ccc3c(c2)O[C@H](CN(C)S(=O)(=O)c2ccccc2F)[C@@H](C)CN([C@H](C)CO)S3(=O)=O)cc1 | -5 | . | 0 | . | . | . | .
COC(=O)[C@H]1[C@H](CO)[C@H]2Cn3c(ccc(-c4cccnc4)c3=O)[C@H]2N1Cc1cccc(F)c1 | 8 | -9 | . | . | . | . | .
CCCC#Cc1ccc([C@H]2[C@H](CO)N3CCCCN(Cc4cccnc4)C[C@@H]23)cc1 | 1 | 115* | . | 108* | 69 | -15 | 90*
O=C([C@@H]1[C@@H](CO)[C@@H]2Cn3c(ccc(/C=C/c4ccccc4)c3=O)[C@@H]2N1CC1CC1)N1CCOCC1 | 2 | 92 | . | . | . | . | .
C=CC[C@@]12N=C(c3ccc(OCCCO)cc3)O[C@@H]1c1ccccc1CN(C(=O)c1ccccc1)C2=O | . | . | 0 | . | . | . | .
COc1ccc(S(=O)(=O)N(C)C[C@@H]2OCCCC[C@@H](C)Oc3ccc(NC(=O)C4CCCCC4)cc3C(=O)N([C@@H](C)CO)C[C@@H]2C)cc1 | 0 | 99* | 1 | 94 | 57 | 12 | 72*
CO[C@@H]1CC[C@H]2CCN(C)C(=O)C[C@H](c3ccccc3)CN(C)C(=O)c3cccc(C#N)c3OC[C@@H]1O2 | 1 | -38 | . | . | . | . | .
OC[C@@H]1[C@@H](c2ccc(C#Cc3cccnc3)cc2)[C@@H]2CN(Cc3ccccc3F)CCCCN12 | -1 | 112* | . | 103* | 98* | 36* | 104*
CCc1cnc(N2[C@H](CO)[C@H](c3ccc(C4=CCCCC4)cc3)[C@@H]2C#N)s1 | -2 | 103* | . | 104* | 102* | 38* | 40*
CCC(=O)N1CCCCN2[C@H](CO)[C@@H](c3ccc(-c4cccnc4)cc3)[C@@H]2C1 | 1 | 60 | . | . | . | . | .
C[C@H]1CCCCO[C@H](CN(C)C(=O)Nc2ccc(C(F)(F)F)cc2)[C@@H](C)CN([C@@H](C)CO)C(=O)c2cc(NC(=O)Nc3ccc(C(F)(F)F)cc3)ccc2O1 | 0 | 118* | . | 109* | 107* | 5 | 13
C[C@H](CO)N1C[C@H](C)[C@H](CN(C)C(=O)Nc2cccc3ccccc23)Oc2ncc(-c3cccc(F)c3)cc2C1=O | -3 | . | 2 | . | . | . | .
COc1cccc(-c2ccc3c(c2)O[C@H](CN(C)Cc2cccnc2)[C@@H](C)CN([C@@H](C)CO)S3(=O)=O)c1 | 1 | 119* | 4 | 105* | 106* | ? | 60*
C[C@@H]1CN([C@@H](C)CO)S(=O)(=O)c2ccc(C3=CCCCC3)cc2O[C@H]1CN(C)Cc1ccncc1 | 1 | 114* | 14 | 95* | 107* | 46* | 95*
COc1ccccc1C#Cc1cnc2c(c1)C(=O)N([C@@H](C)CO)C[C@@H](C)[C@H](CN(C)C(=O)c1ccc3c(c1)OCO3)O2 | -1 | . | . | . | . | . | .
O=C(c1cccc(F)c1)N1CCCCN2[C@H](CO)[C@@H](c3ccc(-c4ccccc4)cc3)[C@H]2C1 | 0 | 70 | . | . | . | . | .
Cc1ccc(-c2ccc3c(c2)O[C@H](CN(C)Cc2cccnc2)[C@@H](C)CN([C@H](C)CO)S3(=O)=O)cc1 | 0 | 119* | 4 | 99* | 112* | 80* | 92*
C[C@@H]1CN([C@H](C)CO)C(=O)c2cc(NS(=O)(=O)c3ccc(F)cc3)ccc2O[C@H]1CN(C)C(=O)NC1CCCCC1 | 1 | 67 | 3 | . | . | . | .
COCC(=O)Nc1ccc2c(c1)OC[C@@H](C)N(C(=O)Cc1ccccn1)C[C@@H](C)[C@H](OC)CN(C)C2=O | 2 | 32 | 0 | . | . | . | .
COc1ccc2c3c(n(C)c2c1)[C@H](CO)N(Cc1ccncc1)CC31CCN(C(=O)C2CCCC2)CC1 | 3 | . | . | . | . | . | .
COCC(=O)N(C)C[C@H]1Oc2ncc(C#Cc3cccnc3)cc2C(=O)N([C@@H](C)CO)C[C@@H]1C | 7 | 56 | 1 | . | . | . | .
O=C(CN1CCOCC1)N1CCCCN2[C@H](CO)[C@H](c3ccc(/C=C/c4ccccc4)cc3)[C@H]2C1 | 0 | 100* | . | 97* | 62 | 25 | 105*
C[C@H]1CN([C@@H](C)CO)C(=O)c2cc(C#CC3CC3)cnc2O[C@@H]1CN(C)C(=O)Nc1ccc(F)cc1 | 0 | 27 | 1 | . | . | . | .
SMILES | KDM4C inh | T cruzi growth-1 | IDH1 R132H inh | T cruzi growth-2 | T cruzi growth-3 | 3T3 cytotox | 3T3 cytotox 2
C[C@@H]1CCCCO[C@H](CN(C)S(=O)(=O)c2ccc(F)cc2)[C@@H](C)CN([C@@H](C)CO)C(=O)c2cc(NS(=O)(=O)c3ccc(Cl)cc3)ccc2O1 | 0 | 97* | . | 105* | 111* | 2 | 8
C[C@@H]1CCCCO[C@@H](CN(C)S(=O)(=O)c2ccccc2)[C@@H](C)CN([C@@H](C)CO)C(=O)c2cc(NS(=O)(=O)c3ccc(F)cc3)ccc2O1 | -1 | 85 | 2 | . | . | . | .
C[C@H]1CN([C@@H](C)CO)S(=O)(=O)c2ccc(C#Cc3ccc(F)cc3)cc2O[C@H]1CN(C)S(=O)(=O)c1ccc(F)cc1 | 1 | 107* | 0 | 105* | ? | 8 | 1
O=C(Nc1ccc(F)cc1)N1CCCCN2[C@@H](CO)[C@H](c3ccc(C#CC4CC4)cc3)[C@@H]2C1 | 1 | 53 | . | . | . | . | .
CN1c2ccc(-c3ccc(F)cc3)cc2[C@@H]2[C@@H](CCN2C(=O)Cc2ccccn2)[C@@H]1CO | 1 | 56 | . | . | . | . | .
C[C@@H]1CN([C@H](C)CO)S(=O)(=O)c2ccc(C#Cc3ccccc3F)cc2O[C@@H]1CN(C)C(=O)Cc1cccnc1 | 1 | 69 | 0 | . | . | . | .
C[C@@H]1CN([C@@H](C)CO)C(=O)c2cc(/C=C/c3ccccc3)cnc2O[C@H]1CN(C)Cc1ccc2c(c1)OCO2 | 0 | 111* | 3 | 101* | 108* | 58* | 102*
COc1ccc(S(=O)(=O)Nc2cccc3c2O[C@H](CN(C)S(=O)(=O)c2cn(C)cn2)[C@H](C)CN([C@@H](C)CO)C3=O)cc1 | 0 | -22 | -4 | . | . | . | .
